Compound activity as filed in PubChem.
Most compounds without a hit are left out; they make up all but 2.3% or so of the library.
ABCB1 block – human ABCB1 inhibition, ABCG2 as counter-screen. P08183. CCRF-Adr cells, JC-1 efflux, flow cytometry. inhibition, % at 6.6 µM. hit rate 0.067% among 190,000. AID 1326; in the data active = inhibition above about 40%;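 also: higher value means more JC-1 retained so stronger ABCB1 efflux block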
MEKK2wt PB1 HTS – raises or lowers MEK5 binding to wildtype human MEKK2 PB1 domain. hit rate 1.1% among 290,000. binding response (% of control), % at 10 µM. AID 1531. bead flow cytometry, Alexa488-MEK5 binding to MEKK2 WT; actives lie on both sides. Q9Y2U5; in the data active = binding response below about 67% or above about 130%
MEKK3 PB1 HTS – raises or lowers MEK5 binding to the human MEKK3 PB1 domain. bead-based flow cytometry, Alexa488-MEK5 binding to MEKK3; actives lie on both sides; 0 = blocked by unlabeled MEK5, 100 = vehicle. binding response (% of control), % at 10 µM. hit rate 1.4% among 290,000;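 active = binding response more than 3 SD above or below the average of its plate-row segment, actives on both sides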;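 also: Alexa488 bead fluorescence after subtracting the streptavidin-only scavenger bead signal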
MEKK2 mut-MEK5 – signal of MEK5 binding to mutant human MEKK2 PB1 domain. bead flow cytometry, Alexa488-MEK5 binding to MEKK2 mutant. percent response, % at 10 µM. hit rate 0.35% among 290,000. AID 1530; in the data active = percent response above about 24%, passing the limit was not always enough
ABCG2 block – inhibitors of human ABCG2 transporter, ABCB1 counter-screen; inhibition, % at 6.6 µM; IgMXP3 cells, JC-1 efflux, flow cytometry; hit rate 0.1% among 190,000; AID 1325; Q9UNQ0;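 active = inhibition above 80%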
Target sequence (Q9UNQ0 whole entry, looked up): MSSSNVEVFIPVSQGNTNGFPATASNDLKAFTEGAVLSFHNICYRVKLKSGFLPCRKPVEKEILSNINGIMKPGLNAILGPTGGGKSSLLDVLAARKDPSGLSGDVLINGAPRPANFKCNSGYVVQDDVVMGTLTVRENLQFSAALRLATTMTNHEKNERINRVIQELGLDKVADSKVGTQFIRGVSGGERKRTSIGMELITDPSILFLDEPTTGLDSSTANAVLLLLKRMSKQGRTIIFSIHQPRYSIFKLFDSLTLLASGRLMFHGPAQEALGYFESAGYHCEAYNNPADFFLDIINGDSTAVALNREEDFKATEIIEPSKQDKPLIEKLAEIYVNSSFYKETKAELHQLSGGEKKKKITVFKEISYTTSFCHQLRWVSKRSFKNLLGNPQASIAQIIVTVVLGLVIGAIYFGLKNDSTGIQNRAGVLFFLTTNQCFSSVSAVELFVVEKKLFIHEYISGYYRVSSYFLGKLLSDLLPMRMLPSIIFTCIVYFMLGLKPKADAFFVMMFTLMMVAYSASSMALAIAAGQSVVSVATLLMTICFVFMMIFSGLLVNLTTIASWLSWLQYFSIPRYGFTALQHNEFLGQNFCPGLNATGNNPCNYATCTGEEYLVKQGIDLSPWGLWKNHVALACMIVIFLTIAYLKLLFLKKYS
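material = IgMXP3 (ABCG2) plus far-red-tagged CCRF-Adr (ABCB1) cells | amount = 3 million cells/mL, equal mix of both lines | also added = JC-1 transporter substrate | dosing = one concentration, 6.6 µM final | schedule = 10 min at 25 °C | measured by = flow cytometric JC-1 green MFI at 530 nm | read-out basis = percent efflux inhibition, scaled nicardipine 100% to DMSO 0%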
MEKK2wt confirm – raises or lowers MEK5 binding to wildtype human MEKK2, retest. binding response (% of control), % at 10 µM. shares compounds with MEKK3 PB1 HTS. AID 1892. bead flow cytometry, Alexa488-MEK5 binding to MEKK2 WT; actives lie on both sides. hit rate 2.4% among 5,900; in the data active = binding response below about 16% or above about 210%; inactive = in between
MEKK2mut-MEK5 – signal of MEK5 binding to mutant human MEKK2, retest; hit rate 2% among 5,900; percent response, % at 10 µM; bead flow cytometry, Alexa488-MEK5 binding to MEKK2 mutant; shares compounds with MEKK3 PB1 HTS; in the data active = percent response mostly above about 71%, no sharp cut-off; inactive = mostly below about 38%;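 also: higher means compound restores mutant binding toward wildtype level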
MEKK3 confirm – confirmation of inhibitors of MEK5 binding to human MEKK3; shares compounds with MEKK3 PB1 HTS; bead flow cytometry, Alexa488-MEK5 binding to MEKK3; stronger effect = lower value; binding response (% of control), % at 10 µM; hit rate 1.8% among 5,900; AID 1894;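 active = binding response below 72% of control, or above a set upper limit, though filed actives all read lower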
Of the large screens only hits and unclear results are named; the others gave an inactive call (follow-up assays come after a bar, where shown); ! = not active in a repeat; [ ] = dose if it differs, or a comment.

CN1CCN(c2nc(Nc3ccc(F)cc3)nc(Nc3ccc(F)cc3)n2)CC1	MEKK2wt PB1 HTS 145, MEKK2 mut-MEK5 33 (no result: ABCB1 block, ABCG2 block) | MEKK2wt confirm inactive | MEKK2mut-MEK5 inactive | MEKK3 confirm inactive
c1ccc(Nc2nc(Nc3ccccc3)nc(N3CCNCC3)n2)cc1	MEKK2wt PB1 HTS 154 (no result: ABCB1 block, ABCG2 block) | MEKK2wt confirm inactive | MEKK2mut-MEK5 inactive | MEKK3 confirm inactive
COc1ccccc1OCC(=O)NCCSCc1ccc(Cl)cc1	MEKK3 PB1 HTS 132 | MEKK2wt confirm inactive | MEKK2mut-MEK5 inactive | MEKK3 confirm inactive
O=C(/C=C/c1ccccc1)OCCN1C(=O)c2ccccc2C1=O	none (no result: ABCB1 block, ABCG2 block)
Oc1ccccc1CN1CCCN(Cc2ccccc2O)C1	MEKK3 PB1 HTS 124 | MEKK2wt confirm inactive | MEKK2mut-MEK5 inactive | MEKK3 confirm inactive
O=C(Nc1ccc(Cl)cc1)Nc1ccccc1CC[N+](=O)[O-]	MEKK2wt PB1 HTS 6.0[inhibitor], MEKK3 PB1 HTS 4.0[inhibitor] | MEKK2wt confirm inactive | MEKK2mut-MEK5 inactive | MEKK3 confirm inactive
CCCCc1cc(=O)oc2cc(C)cc(OC(C)C(=O)NCc3ccncc3)c12 (configuration not stated)	none (no result: ABCB1 block, ABCG2 block)
COc1ccc(-c2ncccc2O)cc1	none
Cc1cccc(NC(=O)/C=C/c2ccc([N+](=O)[O-])s2)c1	none
CCn1cc(C(=O)N[C@H](C(=O)NCCCn2ccnc2)C(C)C)c(=O)c2cc3c(cc21)OCO3	none (no result: ABCB1 block, ABCG2 block)
COC(=O)c1cc(C(=O)NCc2ccccc2)c(=O)[nH]c1C	MEKK2wt PB1 HTS 3.0[inhibitor], MEKK3 PB1 HTS 3.0[inhibitor] | MEKK2wt confirm inactive | MEKK2mut-MEK5 inactive | MEKK3 confirm inactive
O=C(CN1CCCC(O)C1)N1c2ccccc2Sc2ccc(C(F)(F)F)cc21 (configuration not stated)	none
Cc1ccc(C)c(NC(=O)C(=O)NCCc2c[nH]c3ccccc23)c1	MEKK2wt PB1 HTS 35[inhibitor], MEKK3 PB1 HTS 34[inhibitor] | MEKK2wt confirm inactive | MEKK2mut-MEK5 inactive | MEKK3 confirm inactive
CSc1cccc(NC(=S)NN(C)C)c1	MEKK2wt PB1 HTS 60[inhibitor], MEKK3 PB1 HTS 68[inhibitor] (no result: ABCB1 block, ABCG2 block) | MEKK2wt confirm inactive | MEKK2mut-MEK5 inactive | MEKK3 confirm inactive
CCOC(=O)C1(Cc2cccc(Cl)c2)CCCN(C(=O)c2ccc(COC)s2)C1 (configuration not stated)	none (no result: ABCB1 block, ABCG2 block)
COC(=O)CCc1c(C)c(C(=O)c2ccc(F)cc2)c2ccccn12	none
O=C(c1ccco1)N1c2ccccc2Sc2ccccc21	none
Cc1cc(N2CCCC2)nc2ccc(NC(=S)NCCCN3CCC(C)CC3)cc12	none
COc1cc(C2Nc3ccccc3NC3=C2C(=O)CC(C)(C)C3)cc(OC)c1OC (configuration not stated)	MEKK2 mut-MEK5 24.0 (no result: ABCB1 block, ABCG2 block) | MEKK2wt confirm inactive | MEKK2mut-MEK5 inactive | MEKK3 confirm inactive
CC(C)OCCCN1CN(S(=O)(=O)c2ccccc2)c2nc3ccccc3nc21	MEKK2wt PB1 HTS 11[inhibitor], MEKK3 PB1 HTS 6.0[inhibitor] | MEKK2wt confirm inactive | MEKK2mut-MEK5 inactive | MEKK3 confirm inactive
CCc1ccc(NC(=O)Cc2cn(C)c3ccccc23)cc1	none
COc1ccc(C(=O)CCN2CCc3cc(OC)c(OC)cc3C2)cc1	MEKK2wt PB1 HTS 1.0[inhibitor], MEKK3 PB1 HTS 1.0[inhibitor] | MEKK2wt confirm inactive | MEKK2mut-MEK5 inactive | MEKK3 confirm inactive
CC(=O)N1Cc2ccccc2CC1C(=O)NCc1ccccc1F (configuration not stated)	none (no result: ABCB1 block, ABCG2 block)
